Legend:
[1] = species: Rattus norvegicus; experiment: Selectivity index, ratio of IC50 for Fischer-344 rat kidney ALR1 to IC50 for Fischer-344 rat lens ALR2; format: tissue-based; details: Lens of camera-type eye
Outline: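 Selectivity index calculated from the IC50 values of two spectrophotometric NADPH-consumption assays (340 nm). Rat kidney ALR1 was measured at 37 °C and rat lens ALR2 at 30 °C. Each IC50 was derived by least-squares fitting of triplicate five-concentration log(dose)–response data.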

[2] = target: Aldo-keto reductase family 1 member B1 (Rattus norvegicus, UniProt P07943); experiment: Inhibition of Fischer-344 rat lens ALR2 by spectrophotometry
[3] = target: Aldo-keto reductase family 1 member A1 (Rattus norvegicus, UniProt P51635); experiment: Inhibition of Fischer-344 rat kidney ALR1 using D-glycuronate as substrate by spectrophotometry
[4] = target: Aldo-keto reductase family 1 member A1 (Rattus norvegicus) (UniProt P51635); experiment: Inhibition of Fischer-344 rat kidney ALR1 using D-glycuronate as substrate at 10' -5 M by spectrophotometry
Aldo-keto reductase family 1 member A1 (Rattus norvegicus), sequence (P51635 whole entry, looked up): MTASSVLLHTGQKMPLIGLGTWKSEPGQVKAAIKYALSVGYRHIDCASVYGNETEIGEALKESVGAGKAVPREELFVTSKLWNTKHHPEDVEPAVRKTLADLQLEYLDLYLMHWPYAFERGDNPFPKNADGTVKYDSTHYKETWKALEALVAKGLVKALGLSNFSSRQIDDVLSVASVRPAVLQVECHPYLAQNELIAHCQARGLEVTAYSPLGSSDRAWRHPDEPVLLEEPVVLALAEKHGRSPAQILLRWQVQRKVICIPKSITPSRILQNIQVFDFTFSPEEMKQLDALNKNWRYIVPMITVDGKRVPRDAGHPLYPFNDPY

Aldo-keto reductase family 1 member A1, sequence (P51635 whole entry, looked up): as above

Row | SMILES | Ratio IC50 [1] | IC50 [2] | IC50 [3] | inhibition [4]
1 | O=C(c1ccc(-c2ccccc2)cc1)c1cccn1-c1cc(F)c(O)c(F)c1 | 238 | 0.51 µM | 121 µM | 5.85%
2 | O=C(c1ccc(OC(F)(F)F)cc1)c1cccn1-c1cc(F)c(O)c(F)c1 | 31.1 | 0.52 µM | 16.2 µM | 30.9%
3 | O=C(c1ccn(-c2cc(F)c(O)c(F)c2)c1)c1ccc(Br)cc1F |  | 0.4 µM | 4.31 µM | 
4 | O=C(c1ccc(OC(F)(F)F)cc1)c1ccn(-c2cc(F)c(O)c(F)c2)c1 | 17.5 | 0.75 µM | 13.1 µM | 38%
5 | O=C(c1ccc(Br)cc1F)c1cccn1-c1cc(F)c(O)c(F)c1 | 1 | 0.19 µM | 0.19 µM | 96.8%
6 | O=C(c1ccc(-c2ccccc2)cc1)c1ccn(-c2cc(F)c(O)c(F)c2)c1 | 1.87 | 2.3 µM | 5.63 µM | 72.8%
7 | O=C(c1cccn1-c1cc(F)c(O)c(F)c1)C(F)(F)F | 20.3 | 0.93 µM | 18.9 µM | 26.5%

From ChEMBL document CHEMBL2311444, “Synthesis of derivatives of the keto-pyrrolyl-difluorophenol scaffold: some structural aspects for aldose reductase inhibitory activity and selectivity” (Bioorg Med Chem, 2013)
